{
  "source": "ChEMBL document CHEMBL4837218",
  "about": "“Synthesis and in vitro antitumour activity of 4(R)-methyl-3-O-phosphonomethyl-α-l-threose nucleosides” (Eur J Med Chem, 2021)",
  "key": {"MDA-MB-231 [1]": {"system": "MDA-MB-231", "experiment": "Cell cycle arrest in human MDA-MB-231 cells assessed as accumulation at S phase at 6 uM measured after 48 hrs by propidium iodide staining based flow cytometry (reference value: 35.54 %)", "type": "functional"}, "MDA-MB-231 [2]": {"system": "MDA-MB-231", "experiment": "Potency index, ratio of 5-FU IC50 to test compound IC50 for anticancer activity against human MDA-MB-231 cells measured after 72 hrs by MTT assay", "type": "functional", "summary_of_the_method": "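MTT assay: 3000 exponentially growing cells per well, 12 h at 37 °C. Medium replaced with compound at a range of concentrations for 72 h. MTT (5 mg/mL stock) added for 4 h, formazan dissolved in DMSO. Absorbance read at 570 nm (reference 630 nm); percent inhibition gives IC50. Index is 5-FU IC50 divided by test-compound IC50.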"}, "MDA-MB-231 [3]": {"system": "MDA-MB-231", "experiment": "Induction of apoptosis in human MDA-MB-231 cells assessed as early apoptotic cells at 3 uM measured after 48 hrs by Annexin V-FITC/propidium iodide staining based flow cytometric analysis (reference value: 1%)", "type": "functional"}, "MCF7 [4]": {"system": "MCF7", "experiment": "Induction of apoptosis in human MCF7 cells assessed as late apoptotic cells at 1 uM measured after 48 hrs by Annexin V-FITC/propidium iodide staining based flow cytometric analysis (reference value: 0.6 %)", "type": "functional"}, "GES1": {"system": "GES1", "experiment": "Antiproliferative activity against human GES1 cells assessed as growth inhibition measured after 72 hrs by MTT assay", "type": "functional, cell-based", "conditions": "GES1, 72 h", "summary_of_the_method": "(§1)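 Cells seeded at 3000 exponentially growing cells/well and incubated 12 h at 37 °C. Medium then replaced with fresh medium containing graded compound concentrations for 72 h; 5-FU positive control. MTT (5 mg/mL solution) added for 4 h, formazan dissolved in DMSO, absorbance read at 570 nm (reference 630 nm). Relative percentage inhibition of viable cells calculated; IC50 reported as mean ± standard deviation.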"}, "MDA-MB-231 [5]": {"system": "MDA-MB-231", "experiment": "Cell cycle arrest in human MDA-MB-231 cells assessed as accumulation of cells at G2/M phase at 9 uM in presence of cdc25c inhibitor, NSC663284 measured after 48 hrs by PI staining based flow cytometry", "type": "functional", "summary_of_the_method": "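Four arms (untreated, test compound alone, 0.3 NSC663284 alone, combination) applied to cells for 48 h. Cells were fixed in 70% ice-cold ethanol at 4 °C overnight and stained with RNase/PI for 30 min in the dark. G2/M fraction was read by flow cytometry.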"}, "MDA-MB-231 [6]": {"system": "MDA-MB-231", "experiment": "Induction of apoptosis in human MDA-MB-231 cells assessed as increase in cleaved caspase 7 protein expression at 3 to 9 uM measured after 48 hrs by western blot analysis", "type": "functional, cell-based", "conditions": "dose 3-9 µM", "summary_of_the_method": "(§2)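 MCF-7 and MDA-MB-231 breast cancer cells treated 48 h with a concentration series, then lysed for protein. SDS-PAGE on 5–15% gels, transfer to nitrocellulose. Blocked 2 h in 5% nonfat milk/PBS-0.1% Tween 20, primary antibodies overnight at 4 °C, biotin-conjugated secondary 1 h. X-ray film detection with densitometric quantification.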"}, "MDA-MB-231 [7]": {"system": "MDA-MB-231", "experiment": "Induction of G2/M phase cell cycle arrest in human MDA-MB-231 cells assessed as decrease in p-cdc2 protein expression at 3 to 9 uM measured after 48 hrs by western blot analysis", "type": "functional, cell-based", "conditions": "dose 3-9 µM", "summary_of_the_method": "(§3)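 Cells exposed to graded concentrations for 48 h, then proteins extracted. Run on SDS-PAGE (5–15% gels) and transferred to nitrocellulose. Blocked 2 h in 5% nonfat milk in PBS/0.1% Tween 20, primary antibody overnight at 4 °C, biotin-conjugated secondary 1 h. Visualized on X-ray film with densitometric quantitation; three independent experiments.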"}, "MCF7 [8]": {"system": "MCF7", "experiment": "Induction of apoptosis in human MCF7 cells assessed as increase in Bad protein expression at 1 to 4 uM measured after 48 hrs by western blot analysis", "type": "functional, cell-based", "conditions": "dose 1-4 µM", "summary_of_the_method": "as §2"}, "MCF7 [9]": {"system": "MCF7", "experiment": "Induction of DNA damage in human MCF7 cells assessed as increase in Chk2 phosphorylation at Thr68 residue at 1 to 4 uM measured after 48 hrs by western blot analysis", "type": "functional, cell-based", "conditions": "dose 1-4 µM", "summary_of_the_method": "as §3"}, "MDA-MB-231 [10]": {"system": "MDA-MB-231", "experiment": "Cell cycle arrest in human MDA-MB-231 cells assessed as accumulation at S phase at 3 uM measured after 48 hrs by propidium iodide staining based flow cytometry (reference value: 35.54 %)", "type": "functional"}, "MDA-MB-231 [11]": {"system": "MDA-MB-231", "experiment": "Induction of apoptosis in human MDA-MB-231 cells assessed as increase in Noxa protein expression at 3 to 9 uM measured after 48 hrs by western blot analysis", "type": "functional, cell-based", "conditions": "dose 3-9 µM", "summary_of_the_method": "as §2"}, "MCF7 [12]": {"system": "MCF7", "experiment": "Induction of apoptosis in human MCF7 cells assessed as early apoptotic cells at 4 uM measured after 48 hrs in presence of cdc25c inhibitor, NSC663284 by AnnexinV-FITC/PI staining based flow cytometry (reference value: 0.9%)", "type": "functional"}, "MCF7 [13]": {"system": "MCF7", "experiment": "Cell cycle arrest in human MCF7 cells assessed as accumulation at G2/M phase at 4 uM measured after 48 hrs by propidium iodide staining based flow cytometry (reference value: 0.01 %)", "type": "functional"}, "MCF7 [14]": {"system": "MCF7", "experiment": "Induction of apoptosis in human MCF7 cells assessed as late apoptotic cells at 2 uM measured after 48 hrs by Annexin V-FITC/propidium iodide staining based flow cytometric analysis (reference value: 0.6 %)", "type": "functional"}, "MDA-MB-231 [15]": {"system": "MDA-MB-231", "experiment": "Induction of G2/M phase cell cycle arrest in human MDA-MB-231 cells assessed as increase in Cdc25c protein expression at 3 to 9 uM measured after 48 hrs by western blot analysis", "type": "functional, cell-based", "conditions": "dose 3-9 µM"}, "HeLa": {"system": "HeLa", "experiment": "Anticancer activity against human HeLa cells assessed as inhibition of cell growth measured after 72 hrs by MTT assay", "type": "functional, cell-based", "summary_of_the_method": "as §1"}, "MDA-MB-231 [16]": {"system": "MDA-MB-231", "experiment": "Induction of DNA damage in human MDA-MB-231 cells assessed as increase in ATM protein expression at 3 to 9 uM measured after 48 hrs by western blot analysis", "type": "functional, cell-based", "conditions": "dose 3-9 µM", "summary_of_the_method": "as §3"}, "MDA-MB-231 [17]": {"system": "MDA-MB-231", "experiment": "Antiproliferative activity against human MDA-MB-231 cells assessed as growth inhibition measured after 72 hrs by MTT assay", "type": "functional, cell-based", "conditions": "MDA-MB-231, 72 h", "summary_of_the_method": "as §1"}, "MDA-MB-231 [18]": {"system": "MDA-MB-231", "experiment": "Induction of apoptosis in human MDA-MB-231 cells assessed as late apoptotic cells at 3 uM measured after 48 hrs by Annexin V-FITC/propidium iodide staining based flow cytometric analysis (reference value: 0.3%)", "type": "functional"}, "MCF7 [19]": {"system": "MCF7", "experiment": "Induction of mitochondrial membrane potential loss in human MCF7 cells assessed as green fluorescence intensity at 4 uM measured after 48 hrs by JC1 staining-based flow cytometry analysis (reference value: 8.1 %)", "type": "functional"}, "MCF7 [20]": {"system": "MCF7", "experiment": "Induction of mitochondrial membrane potential loss in human MCF7 cells assessed as red fluorescence intensity at 4 uM measured after 48 hrs by JC1 staining-based flow cytometry analysis (reference value: 91.9%)", "type": "functional"}, "MCF7 [21]": {"system": "MCF7", "experiment": "Induction of G2/M phase cell cycle arrest in human MCF7 cells assessed as upregulation of p-cdc25c at ser216 residue protein expression at 4 uM measured after 48 hrs by western blot analysis", "type": "functional, cell-based", "summary_of_the_method": "as §3"}, "MDA-MB-231 [22]": {"system": "MDA-MB-231", "experiment": "Induction of apoptosis in human MDA-MB-231 cells assessed as increase in cleaved caspase 3 protein expression at 9 uM measured after 48 hrs in presence of cdc25c inhibitor, NSC663284 by western blot analysis", "type": "functional, cell-based", "summary_of_the_method": "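Four arms per cell line: untreated, test compound, 0.3 µM NSC663284 alone, and combination. Proteins harvested after 48 h and resolved by SDS-PAGE on 5–15% gels, transferred to nitrocellulose. Blocked 2 h in milk/PBS-Tween, primary antibodies overnight at 4 °C, biotin-conjugated secondary. Read on X-ray film with densitometry.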"}, "MDA-MB-231 [23]": {"system": "MDA-MB-231", "experiment": "Induction of apoptosis in human MDA-MB-231 cells assessed as increase in cleaved PARP protein expression at 3 to 9 uM measured after 48 hrs by western blot analysis", "type": "functional, cell-based", "conditions": "dose 3-9 µM", "summary_of_the_method": "as §2"}},
  "note": "Active and inactive are the calls of the source. The rule behind the calls is not given here.",
  "data": [
    {"smiles": "C[C@H]1O[C@@H](n2cnc3c(N)nc(F)nc32)[C@H](O)[C@H]1OCP(=O)([O-])[O-].[Na+].[Na+]", "values": [
      {"measurement": "Activity", "setting": "MDA-MB-231 [1]", "result": 31.86, "unit": "%"},
      {"measurement": "Ratio IC50", "setting": "MDA-MB-231 [2]", "result": 47},
      {"measurement": "Activity", "setting": "MDA-MB-231 [3]", "result": 14.5, "unit": "%"},
      {"measurement": "Activity", "setting": "MCF7 [4]", "result": 4.6, "unit": "%"},
      {"measurement": "IC50", "setting": "GES1", "result": 5.09, "unit": "µM"},
      {"measurement": "Activity", "setting": "MDA-MB-231 [5]", "result": "inactive"},
      {"measurement": "Activity", "setting": "MDA-MB-231 [6]", "result": "Active"},
      {"measurement": "Activity", "setting": "MDA-MB-231 [7]", "result": "Active"},
      {"measurement": "Activity", "setting": "MCF7 [8]", "result": "Active"},
      {"measurement": "Activity", "setting": "MCF7 [9]", "result": "Active"},
      {"measurement": "Activity", "setting": "MDA-MB-231 [10]", "result": 34.82, "unit": "%"},
      {"measurement": "Activity", "setting": "MDA-MB-231 [11]", "result": "Active"},
      {"measurement": "Activity", "setting": "MCF7 [12]", "result": 8.6, "unit": "%"},
      {"measurement": "Activity", "setting": "MCF7 [13]", "result": 26.15, "unit": "%"},
      {"measurement": "Activity", "setting": "MCF7 [14]", "result": 6.5, "unit": "%"},
      {"measurement": "Activity", "setting": "MDA-MB-231 [15]", "result": "Active"},
      {"measurement": "IC50", "setting": "HeLa", "result": 6.2, "unit": "µM"},
      {"measurement": "Activity", "setting": "MDA-MB-231 [16]", "result": "Active"},
      {"measurement": "IC50", "setting": "MDA-MB-231 [17]", "result": 0.391, "unit": "µM"},
      {"measurement": "Activity", "setting": "MDA-MB-231 [18]", "result": 13, "unit": "%"},
      {"measurement": "Activity", "setting": "MCF7 [19]", "result": 58.1, "unit": "%"},
      {"measurement": "Activity", "setting": "MCF7 [20]", "result": 41.9, "unit": "%"},
      {"measurement": "Activity", "setting": "MCF7 [21]", "result": "Active"},
      {"measurement": "Activity", "setting": "MDA-MB-231 [22]", "result": "inactive"},
      {"measurement": "Activity", "setting": "MDA-MB-231 [23]", "result": "Active"}
    ]}
  ]
}
